Assay results taken from ChEMBL document CHEMBL1157032, “Synthesis and antimicrobial activity of novel pyrazolo[3,4-d]pyrimidin derivatives” (2010).
Converted amounts (≈) assume the structure as drawn. The source made the active and inactive calls. No cut-off for these calls is given here.

Key:
Assay type in all cases: functional
Serratia marcescens [1] = experiment: Antimicrobial activity against Serratia marcescens MTCC 86 at MIC after 24 hrs by agar diffusion method
Summary of the method: (§1)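 Agar well diffusion on Mueller Hinton agar seeded with 0.1 mL of a 10⁵ cfu/mL bacterial suspension in 0.85% sterile saline. 6 mm wells received 0.1 mL of each compound dilution in DMSO (1% DMSO; DMSO alone as control). Plates were incubated 24 h at 37 ± 0.5 °C. Read-out was zone of inhibition in mm. MIC was taken as the lowest concentration giving complete growth inhibition.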

Escherichia coli [2] = experiment: Antimicrobial activity against Escherichia coli MTCC 1650 at MIC after 24 hrs by agar diffusion method; summary of the method: as §1
Aspergillus niger [3] = experiment: Antimicrobial activity against Aspergillus niger MTCC 1781 at MIC after 48 hrs by agar diffusion method
Summary of the method: (§2)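 Fungal spore suspensions in sterile distilled water were adjusted to 10⁶ cfu/mL, and 0.1 mL was spread on Sabouraud dextrose agar. 6 mm wells were filled with 0.1 mL of compound dilution in DMSO (1% DMSO; DMSO-only control). Plates were incubated 48 h at 28 ± 0.2 °C, and inhibition zones were measured in mm. MIC was the lowest concentration completely inhibiting growth.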

Aspergillus flavus [4] = experiment: Antimicrobial activity against Aspergillus flavus MTCC 2501 after 48 hrs; settings: MTCC 2501, 48 h; summary of the method: as §2
Trichoderma viride [5] = experiment: Antimicrobial activity against Trichoderma viride MTCC 167 after 48 hrs; settings: MTCC 167, 48 h; summary of the method: as §2
Aspergillus flavus [6] = experiment: Antimicrobial activity against Aspergillus flavus MTCC 2501 at MIC after 48 hrs by agar diffusion method; summary of the method: as §2
Penicillium chrysogenum [7] = experiment: Antimicrobial activity against Penicillium chrysogenum MTCC 1996 at MIC after 48 hrs by agar diffusion method; summary of the method: as §2
Klebsiella pneumoniae [8] = experiment: Antimicrobial activity against Klebsiella pneumoniae NCIM 2957 at MIC after 24 hrs by agar diffusion method; summary of the method: as §1
Staphylococcus aureus [9] = experiment: Antimicrobial activity against Staphylococcus aureus MTCC 96 after 24 hrs; settings: MTCC 96, 24 h; summary of the method: as §1
Bacillus subtilis [10] = experiment: Antimicrobial activity against Bacillus subtilis MTCC 1789 at MIC after 24 hrs by agar diffusion method; summary of the method: as §1
Serratia marcescens [11] = experiment: Antimicrobial activity against Serratia marcescens MTCC 86 after 24 hrs; settings: MTCC 86, 24 h; summary of the method: as §1
Proteus vulgaris [12] = experiment: Antimicrobial activity against Proteus vulgaris MTCC 1771 after 24 hrs; settings: MTCC 1771, 24 h; summary of the method: as §1
Klebsiella pneumoniae [13] = experiment: Antimicrobial activity against Klebsiella pneumoniae NCIM 2957 after 24 hrs; settings: NCIM 2957, 24 h; summary of the method: as §1
Aspergillus niger [14] = experiment: Antimicrobial activity against Aspergillus niger MTCC 1781 after 48 hrs; settings: MTCC 1781, 48 h; summary of the method: as §2
Priestia megaterium [15] = experiment: Antimicrobial activity against Bacillus megaterium MTCC 1684 at MIC after 24 hrs by agar diffusion method; summary of the method: as §1
Pseudomonas aeruginosa = experiment: Antimicrobial activity against Pseudomonas aeruginosa MTCC 2488 after 24 hrs; settings: MTCC 2488, 24 h; summary of the method: as §1
Trichoderma viride [16] = experiment: Antimicrobial activity against Trichoderma viride MTCC 167 at MIC after 48 hrs by agar diffusion method; summary of the method: as §2
Priestia megaterium [17] = experiment: Antimicrobial activity against Bacillus megaterium MTCC 1684 after 24 hrs; settings: MTCC 1684, 24 h; summary of the method: as §1
Candida albicans [18] = experiment: Antimicrobial activity against Candida albicans MTCC 227 at MIC after 48 hrs by agar diffusion method; summary of the method: as §2
Candida albicans [19] = experiment: Antimicrobial activity against Candida albicans MTCC 227 after 48 hrs; settings: MTCC 227, 48 h; summary of the method: as §2
Escherichia coli [20] = experiment: Antimicrobial activity against Escherichia coli MTCC 1650 after 24 hrs; settings: MTCC 1650, 24 h; summary of the method: as §1
Staphylococcus aureus [21] = experiment: Antimicrobial activity against Staphylococcus aureus MTCC 96 at MIC after 24 hrs by agar diffusion method; summary of the method: as §1
Proteus vulgaris [22] = experiment: Antimicrobial activity against Proteus vulgaris MTCC 1771 at MIC after 24 hrs by agar diffusion method; summary of the method: as §1
Penicillium chrysogenum [23] = experiment: Antimicrobial activity against Penicillium chrysogenum MTCC 1996 after 48 hrs; settings: MTCC 1996, 48 h; summary of the method: as §2
Bacillus subtilis [24] = experiment: Antimicrobial activity against Bacillus subtilis MTCC 1789 after 24 hrs; settings: MTCC 1789, 24 h; summary of the method: as §1

Compound | inhibition zone (IZ) (Serratia marcescens [1]) | inhibition zone (IZ) (Escherichia coli [2]) | inhibition zone (IZ) (Aspergillus niger [3]) | MIC (Aspergillus flavus [4]) | MIC (Trichoderma viride [5]) | inhibition zone (IZ) (Aspergillus flavus [6]) | inhibition zone (IZ) (Penicillium chrysogenum [7]) | MIC (Staphylococcus aureus [9]) | inhibition zone (IZ) (Bacillus subtilis [10]) | MIC (Serratia marcescens [11]) | MIC (Proteus vulgaris [12]) | MIC (Klebsiella pneumoniae [13]) | MIC (Aspergillus niger [14]) | inhibition zone (IZ) (Priestia megaterium [15]) | MIC (Pseudomonas aeruginosa) | inhibition zone (IZ) (Trichoderma viride [16]) | MIC (Priestia megaterium [17]) | inhibition zone (IZ) (Candida albicans [18]) | MIC (Candida albicans [19]) | MIC (Escherichia coli [20]) | also measured
Nc1n[nH]c2nc3scc(-c4ccc(Br)cc4)n3c(=O)c12 | inactive | 14 mm | 10 mm | 250 µg/mL (≈ 690 µM) | 250 µg/mL (≈ 690 µM) | 10 mm | 15 mm | 50 µg/mL (≈ 138 µM) | inactive | 50 µg/mL (≈ 138 µM) | 50 µg/mL (≈ 138 µM) | 50 µg/mL (≈ 138 µM) | 250 µg/mL (≈ 690 µM) | inactive | 50 µg/mL (≈ 138 µM) | 27 mm | 50 µg/mL (≈ 138 µM) | 10 mm | 250 µg/mL (≈ 690 µM) | 50 µg/mL (≈ 138 µM) | inhibition zone (IZ) (Klebsiella pneumoniae [8]): inactive; inhibition zone (IZ) (Staphylococcus aureus [21]): 18 mm; inhibition zone (IZ) (Proteus vulgaris [22]): inactive; MIC (Penicillium chrysogenum [23]): 250 µg/mL (≈ 690 µM); MIC (Bacillus subtilis [24]): 50 µg/mL (≈ 138 µM)
Nc1n[nH]c2nc3scc(-c4cc(Cl)c(Cl)cc4O)n3c(=O)c12 | inactive | 12 mm | 11 mm | 250 µg/mL (≈ 679 µM) | 250 µg/mL (≈ 679 µM) | 18 mm | 23 mm | 50 µg/mL (≈ 136 µM) | inactive | 50 µg/mL (≈ 136 µM) | 50 µg/mL (≈ 136 µM) | 50 µg/mL (≈ 136 µM) | 250 µg/mL (≈ 679 µM) | inactive | 50 µg/mL (≈ 136 µM) | 22 mm | 50 µg/mL (≈ 136 µM) | 10 mm | 250 µg/mL (≈ 679 µM) | 50 µg/mL (≈ 136 µM) | inhibition zone (IZ) (Staphylococcus aureus [21]): inactive; MIC (Penicillium chrysogenum [23]): 250 µg/mL (≈ 679 µM); MIC (Bacillus subtilis [24]): 50 µg/mL (≈ 136 µM)
Cc1cc(-c2csc3nc4[nH]nc(N)c4c(=O)n23)c(O)cc1Cl | inactive | 12 mm | 9 mm | 250 µg/mL (≈ 719 µM) | 250 µg/mL (≈ 719 µM) | 12 mm | 32 mm | 50 µg/mL (≈ 144 µM) | inactive | 50 µg/mL (≈ 144 µM) | 50 µg/mL (≈ 144 µM) | 50 µg/mL (≈ 144 µM) | 250 µg/mL (≈ 719 µM) | inactive | 50 µg/mL (≈ 144 µM) | 27 mm | 50 µg/mL (≈ 144 µM) | 17 mm | 250 µg/mL (≈ 719 µM) | 50 µg/mL (≈ 144 µM) | inhibition zone (IZ) (Staphylococcus aureus [21]): inactive; MIC (Penicillium chrysogenum [23]): 250 µg/mL (≈ 719 µM); MIC (Bacillus subtilis [24]): 50 µg/mL (≈ 144 µM)
Nc1n[nH]c2nc3scc(-c4cc(Cl)ccc4O)n3c(=O)c12 | 18 mm | inactive | 16 mm | 250 µg/mL (≈ 749 µM) | 250 µg/mL (≈ 749 µM) | 11 mm | 25 mm | 50 µg/mL (≈ 150 µM) | 10 mm | 50 µg/mL (≈ 150 µM) | 50 µg/mL (≈ 150 µM) | 50 µg/mL (≈ 150 µM) | 250 µg/mL (≈ 749 µM) | 12 mm | 50 µg/mL (≈ 150 µM) | 27 mm | 50 µg/mL (≈ 150 µM) | 12 mm | 250 µg/mL (≈ 749 µM) | 50 µg/mL (≈ 150 µM) | inhibition zone (IZ) (Klebsiella pneumoniae [8]): 13 mm; inhibition zone (IZ) (Staphylococcus aureus [21]): 31 mm; inhibition zone (IZ) (Proteus vulgaris [22]): 9 mm; MIC (Penicillium chrysogenum [23]): 250 µg/mL (≈ 749 µM); MIC (Bacillus subtilis [24]): 50 µg/mL (≈ 150 µM)
Nc1n[nH]c2nc3scc(-c4ccc(Cl)cc4)n3c(=O)c12 | 21 mm | inactive | 12 mm | 250 µg/mL (≈ 787 µM) | 250 µg/mL (≈ 787 µM) | 23 mm | 26 mm | 50 µg/mL (≈ 157 µM) | 10 mm | 50 µg/mL (≈ 157 µM) | 50 µg/mL (≈ 157 µM) | 50 µg/mL (≈ 157 µM) | 250 µg/mL (≈ 787 µM) | inactive | 50 µg/mL (≈ 157 µM) | 20 mm | 50 µg/mL (≈ 157 µM) | 13 mm | 250 µg/mL (≈ 787 µM) | 50 µg/mL (≈ 157 µM) | inhibition zone (IZ) (Klebsiella pneumoniae [8]): 15 mm; inhibition zone (IZ) (Staphylococcus aureus [21]): inactive; MIC (Penicillium chrysogenum [23]): 250 µg/mL (≈ 787 µM); MIC (Bacillus subtilis [24]): 50 µg/mL (≈ 157 µM)
Nc1n[nH]c2nc3scc(-c4cc(Cl)cc(I)c4O)n3c(=O)c12 | inactive | inactive | inactive | 250 µg/mL (≈ 544 µM) | 250 µg/mL (≈ 544 µM) | inactive | 14 mm | 50 µg/mL (≈ 109 µM) | 14 mm | 50 µg/mL (≈ 109 µM) | 50 µg/mL (≈ 109 µM) | 50 µg/mL (≈ 109 µM) | 250 µg/mL (≈ 544 µM) | inactive | 50 µg/mL (≈ 109 µM) | 21 mm | 50 µg/mL (≈ 109 µM) | inactive | 250 µg/mL (≈ 544 µM) | 50 µg/mL (≈ 109 µM) | inhibition zone (IZ) (Staphylococcus aureus [21]): 16 mm; MIC (Penicillium chrysogenum [23]): 250 µg/mL (≈ 544 µM); MIC (Bacillus subtilis [24]): 50 µg/mL (≈ 109 µM)
Nc1n[nH]c2nc3scc(-c4ccccc4O)n3c(=O)c12 | 16 mm | inactive | 10 mm | 250 µg/mL (≈ 835 µM) | 250 µg/mL (≈ 835 µM) | inactive | inactive | 50 µg/mL (≈ 167 µM) | inactive | 50 µg/mL (≈ 167 µM) | 50 µg/mL (≈ 167 µM) | 50 µg/mL (≈ 167 µM) | 250 µg/mL (≈ 835 µM) | inactive | 50 µg/mL (≈ 167 µM) | 20 mm | 50 µg/mL (≈ 167 µM) | 18 mm | 250 µg/mL (≈ 835 µM) | 50 µg/mL (≈ 167 µM) | inhibition zone (IZ) (Klebsiella pneumoniae [8]): inactive; inhibition zone (IZ) (Staphylococcus aureus [21]): 12 mm; MIC (Penicillium chrysogenum [23]): 250 µg/mL (≈ 835 µM); MIC (Bacillus subtilis [24]): 50 µg/mL (≈ 167 µM)
